# According to ChEMBL document CHEMBL4020824, “Discovery of Potent and Orally Bioavailable Dihydropyrazole GPR40 Agonists” (J Med Chem, 2018):
# Calls of active or inactive are those of the source. The rule behind the calls is not given here.
# Key:
# [1] = system: Mus musculus; assay: Antidiabetic activity in C57BL/6J mouse assessed as glucose lowering effect at 1 mg/kg, po administered 1 hr prior to glucose challenge measured after 120 mins by IPGTT; format: functional, organism-based
# [2] = target: T1, Free fatty acid receptor 1 (Homo sapiens, UniProt O14842); assay: Agonist activity at human GPR40 expressed in CHOA12 cells assessed as induction of Ca2+ mobilization by FLIPR assay; format: functional, cell-based
# T1 sequence (O14842 whole entry): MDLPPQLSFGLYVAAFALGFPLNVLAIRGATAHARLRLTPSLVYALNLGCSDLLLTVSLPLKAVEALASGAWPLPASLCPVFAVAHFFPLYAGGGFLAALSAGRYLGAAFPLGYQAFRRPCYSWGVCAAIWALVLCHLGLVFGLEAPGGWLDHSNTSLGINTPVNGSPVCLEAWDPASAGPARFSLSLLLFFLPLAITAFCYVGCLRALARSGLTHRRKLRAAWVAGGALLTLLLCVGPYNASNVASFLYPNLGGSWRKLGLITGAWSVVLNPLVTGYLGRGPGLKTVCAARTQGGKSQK
# [3] = target: T1, Free fatty acid receptor 1; assay: Agonist activity at human GPR40 expressed in CHOA12 cells assessed as induction of Ca2+ mobilization at 8.3 uM by FLIPR assay relative to compound 2; format: functional, cell-based
# [4] = system: Liver; assay: (§1) Drug level in human liver microsomes treated with 2-((4S,5S)-1-(4-(((3R,4R)-1-(5-Ethoxy-2-fluorophenyl)-3-methylpiperidin-4-yl)oxy)phenyl)-4-methyl-3-(trifluoromethyl)-4,5-dihydro-1H-pyrazol-5-yl)acetic acid at 1 to 3 uM incubated for 20 mins in presence of NADPH measured after 90 mins by LC/MS/MS analysis; format: ADME, microsome
# Summary of the method: (§2)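 Human or rat liver microsomal incubations. The read-outs were % parent remaining, % D-ring dealkylation metabolites, % GSH adducts, and half-life (min). The metabolites followed were CYP450-mediated oxidative de-alkylation products (phenols) and GSH conjugates.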
# [5] = system: Liver; assay: as §1, with “rat” for “human”; format: ADME, microsome; summary of the method: as §2
# [6] = system: Liver; assay: Drug level in human liver microsomes treated with 2-((4S,5S)-1-(4-((1-(2-Fluoro-5-methoxyphenyl)piperidin-4-yl)-oxy)phenyl)-4-methyl-3-(trifluoromethyl)-4,5-dihydro-1H-pyrazol-5-yl)acetic acid at 1 to 3 uM incubated for 20 mins in presence of NADPH measured after 90 mins by LC/MS/MS analysis; format: ADME, microsome; summary of the method: as §2
# [7] = system: Liver; assay: Drug level in rat liver microsomes treated with 2-((4S,5S)-1-(4-((1-(2-Fluoro-5-methoxyphenyl)piperidin-4-yl)-oxy)phenyl)-4-methyl-3-(trifluoromethyl)-4,5-dihydro-1H-pyrazol-5-yl)acetic acid at 1 to 3 uM incubated for 20 mins in presence of NADPH measured after 90 mins by LC/MS/MS analysis; format: ADME, microsome; summary of the method: as §2
SMILES,EC50 [2],Activity [3],also measured
COc1ccc(F)c(-c2ccc(Cc3ccc(N4C[C@H](C(F)(F)F)C[C@@H]4CC(=O)O)cc3)c(C)c2)c1,–,–,Activity [1]: Active
COc1cc(N2CC[C@@H](Oc3ccc(N4N=C(C(F)(F)F)[C@@H](C)[C@@H]4CC(=O)O)cc3)[C@H](F)C2)c(Cl)cn1,180 nM,–,–
COc1ccc(F)c(N2CC[C@@H](COc3ccc(N4C[C@H](C(F)(F)F)C[C@@H]4CC(=O)O)cc3)C2)c1,–,Active,–
C[C@@H]1CN(c2cc(O)ccc2F)CC[C@H]1Oc1ccc(N2N=C(C(F)(F)F)[C@@H](C)[C@@H]2CC(=O)O)cc1,–,–,Drug uptake [4]: Metabolite_Detected; Drug uptake [5]: Metabolite_Detected
C[C@@H]1C(C(F)(F)F)=NN(c2ccc(OC3CCN(c4cc(Cl)ccc4Cl)CC3)cc2)[C@H]1CC(=O)O,250 nM,–,–
COc1cc(N2CCC(Oc3ccc(N4N=C(C(F)(F)F)[C@@H](C)[C@@H]4CC(=O)O)cc3)CC2)c(F)cn1,150 to 180 nM,–,–
C[C@@H]1C(C(F)(F)F)=NN(c2ccc(OC3CCN(c4cc(O)ccc4F)CC3)cc2)[C@H]1CC(=O)O,–,–,Drug uptake [6]: Metabolite_Detected; Drug uptake [7]: Metabolite_Detected
COc1ccc(F)c(N2CCC(Oc3ccc(N4C[C@H](C(F)(F)F)C[C@@H]4CC(=O)O)cc3)C2)c1 (stereo not given in full),2830 to 5360 nM,Active,–

# Continued, in another order:
EC50 [2],Activity [3],SMILES,also measured
220 nM,–,CCOc1ccc(F)c(N2CCC(Oc3ccc(N4N=C(C(F)(F)F)[C@@H](C)[C@@H]4CC(=O)O)cc3)CC2)c1,–
–,Active,COc1ccc(F)c(N2CC[C@H](COc3ccc(N4C[C@H](C(F)(F)F)C[C@@H]4CC(=O)O)cc3)C2)c1,–
–,Active,COc1ccc(F)c(N2CCC(Oc3ccc(N4C[C@H](C(F)(F)F)C[C@@H]4CC(=O)O)cc3)CC2)c1,–
100 nM,–,COc1ccc(Cl)c(N2CCC(Oc3ccc(N4N=C(C(F)(F)F)[C@@H](C)[C@@H]4CC(=O)O)cc3)CC2)c1,–
